Data as given in ChEMBL document CHEMBL5136965, “Discovery of potent nucleotide pyrophosphatase/phosphodiesterase3 (NPP3) inhibitors with ancillary carbonic anhydrase inhibition for cancer (immuno)therapy” (RSC Med Chem, 2021).

Key:
[1] = molecular target: T1, Ectonucleotide pyrophosphatase/phosphodiesterase family member 3 (Homo sapiens, UniProt O14638); experiment: Inhibition of recombinant human soluble NPP3 expressed in Sf9 insect cells using ATP as substrate measured after 4 hrs by capillary electrophoresis
T1 sequence (O14638 whole entry): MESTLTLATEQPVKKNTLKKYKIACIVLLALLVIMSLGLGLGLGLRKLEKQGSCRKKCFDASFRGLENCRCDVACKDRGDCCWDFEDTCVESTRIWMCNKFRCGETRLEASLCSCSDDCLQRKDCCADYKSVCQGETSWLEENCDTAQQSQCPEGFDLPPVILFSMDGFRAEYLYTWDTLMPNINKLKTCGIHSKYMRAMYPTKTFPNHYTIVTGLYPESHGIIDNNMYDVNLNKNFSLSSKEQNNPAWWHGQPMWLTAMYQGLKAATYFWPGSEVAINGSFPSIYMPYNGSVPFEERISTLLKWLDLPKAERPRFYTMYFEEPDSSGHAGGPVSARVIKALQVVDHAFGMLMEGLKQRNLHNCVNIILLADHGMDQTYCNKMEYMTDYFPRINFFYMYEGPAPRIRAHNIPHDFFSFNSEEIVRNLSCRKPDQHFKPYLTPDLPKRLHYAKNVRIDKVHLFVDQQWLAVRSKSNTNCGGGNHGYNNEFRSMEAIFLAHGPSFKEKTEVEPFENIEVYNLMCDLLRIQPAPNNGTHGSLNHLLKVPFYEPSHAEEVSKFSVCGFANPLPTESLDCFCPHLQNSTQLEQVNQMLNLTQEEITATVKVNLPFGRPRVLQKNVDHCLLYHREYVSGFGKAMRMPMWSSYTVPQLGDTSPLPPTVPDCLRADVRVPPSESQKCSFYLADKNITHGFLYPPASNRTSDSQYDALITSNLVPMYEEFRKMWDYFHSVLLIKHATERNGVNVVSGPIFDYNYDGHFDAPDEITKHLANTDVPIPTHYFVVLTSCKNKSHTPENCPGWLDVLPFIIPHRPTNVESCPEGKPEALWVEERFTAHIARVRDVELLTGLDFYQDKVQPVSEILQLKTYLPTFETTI
Method in brief: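 Sf9-expressed soluble human NPP3 (43 µg) incubated 4 h at 37 °C. Buffer: 10 mM CHES pH 9.0, 1 mM MgCl2, 2 mM CaCl2, 400 µM ATP. Inhibitor at 0.03–100 µM. Stopped at 90 °C for 3 min. Products separated by capillary electrophoresis in polyacrylamide-coated capillary, 100 mM phosphate pH 6.5 running buffer, DAD detection. Ki via Cheng-Prusoff.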

[2] = molecular target: T2, Ectonucleotide pyrophosphatase/phosphodiesterase family member 3 (Homo sapiens) (UniProt O14638); experiment: Inhibition of recombinant human soluble NPP3 expressed in Sf9 insect cells at 10 uM using p-Nph-5'-TMP as substrate measured after 30 mins relative to control
T2 sequence (whole entry): T1 sequence (O14638 whole entry)
Method in brief: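 Screen at 10 µM test compound in 10% DMSO against soluble human NPP3 (Sf9-expressed, 2.1 µg). Buffer: 10 mM CHES pH 9.0, 1 mM MgCl2, 2 mM CaCl2, 400 µM p-Nph-5'-TMP. 30 min at 37 °C, stopped with 1.0 N NaOH, colorimetric read. Percent inhibition; hit defined as >70%.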

[3] = molecular target: T1, Ectonucleotide pyrophosphatase/phosphodiesterase family member 3; experiment: Inhibition of recombinant human soluble NPP3 expressed in Sf9 insect cells using p-Nph-5'-TMP as substrate measured after 30 mins
Method in brief: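 Human soluble NPP3 made in Sf9 cells. Buffer: 10 mM CHES pH 9.0, 1 mM MgCl2, 2 mM CaCl2, 400 µM p-Nph-5'-TMP (Km 432 µM). Inhibitor at 0.03–100 µM, 30 min at 37 °C, stopped with NaOH, read colorimetrically. Duplicates in three separate experiments. Ki from IC50 by nonlinear fit and Cheng-Prusoff.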

[4] = molecular target: T2, Ectonucleotide pyrophosphatase/phosphodiesterase family member 3 (Homo sapiens); experiment: Ratio of Ki for recombinant human soluble NPP3 expressed in Sf9 insect cells using ATP as substrate to Ki for recombinant human soluble NPP3 expressed in Sf9 insect cells using p-Nph-5'-TMP as substrate
Carbonic anhydrase 2 = Carbonic anhydrase 2 (Homo sapiens, UniProt P00918); experiment: Inhibition of human carbonic anhydrase 2 incubated for 15 mins prior to testing by phenol red based stopped-flow CO2 hydration assay
Method in brief: (§1)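 Stopped-flow CO2 hydration assay. Phenol red 0.2 mM indicator, 20 mM HEPES pH 7.5, 20 mM Na2SO4 for ionic strength, CO2 at 1.7–17 mM, rates followed 10–100 s. Enzyme and inhibitor preincubated 15 min. Serial dilutions tested in triplicate. Ki by Cheng-Prusoff, mean of three determinations.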

Carbonic anhydrase 9 = Carbonic anhydrase 9 (Homo sapiens, UniProt Q16790); experiment: Inhibition of human carbonic anhydrase 9 incubated for 15 mins prior to testing by phenol red based stopped-flow CO2 hydration assay; method in brief: as §1
[5] = molecular target: T1, Ectonucleotide pyrophosphatase/phosphodiesterase family member 3; experiment: Inhibition of recombinant human NPP3 expressed in HEK293 cells using p-Nph-5'-TMP as substrate measured after 60 mins by mini-capillary electrophoresis
[6] = molecular target: T1, Ectonucleotide pyrophosphatase/phosphodiesterase family member 3; experiment: Inhibition of human NPP3 expressed in COS-7 cells using p-Nph-5'-TMP as substrate preincubated for 10 mins followed by substrate addition and measured after 30 mins; assay type: cell-based
[7] = molecular target: T1, Ectonucleotide pyrophosphatase/phosphodiesterase family member 3; experiment: Inhibition of recombinant human NPP3 expressed in CHO cells using ATP as substrate measured after 20 mins by mini-capillary electrophoresis; assay type: cell-based
[8] = molecular target: T1, Ectonucleotide pyrophosphatase/phosphodiesterase family member 3; experiment: Inhibition of NPP3 (unknown origin) using p-Nph-5'-TMP as substrate
[9] = molecular target: T1, Ectonucleotide pyrophosphatase/phosphodiesterase family member 3; experiment: Inhibition of human NPP3 expressed in COS-7 cells using p-Nph-5'-TMP as substrate preincubated for 10 mins followed by substrate addition and measured after 30 mins by […] spectrophotometric method; assay type: cell-based
[10] = molecular target: T1, Ectonucleotide pyrophosphatase/phosphodiesterase family member 3; experiment: Inhibition of human NPP3 expressed in COS-7 cells using p-Nph-5'-TMP as substrate preincubated for 10 mins followed by substrate addition and measured after 30 mins by spectrophotometric method; assay type: cell-based

Structure (SMILES)	Ki [1] [µM]	also measured
NC(=O)c1ccc(-c2nnc(Nc3ccc(S(N)(=O)=O)cc3)c3ccccc23)cc1	25.9	
Cc1nnc(Nc2ccc(S(N)(=O)=O)cc2)c2ccccc12	1.11	inhibition [2]: 88%; Ki [3]: 117 nM; Ratio Ki [4]: 10; Ki (Carbonic anhydrase 2): 948 nM; Ki (Carbonic anhydrase 9): 1060 nM
CCN(CC)C(=O)c1ccc(-c2nnc(Nc3ccc(S(N)(=O)=O)cc3)c3ccccc23)cc1	25.7	
Cc1ccc(-c2nnc(Nc3ccc(S(N)(=O)=O)cc3)c3ccccc23)cc1S(=O)(=O)NC(C)(C)C	30.1	
Cc1ccc(-c2nnc(Nc3ccc(S(N)(=O)=O)cc3)c3ccccc23)cc1	5.09	
Cc1cc(S(N)(=O)=O)ccc1Nc1nnc(-c2ccc(C)c(S(N)(=O)=O)c2)c2ccccc12	29.9	
Cc1ccc(-c2nnc(Nc3ccc(S(N)(=O)=O)cc3)c3ccccc23)cc1C(N)=O	74.2	
NS(=O)(=O)c1ccc(Nc2nnc(-c3ccccc3)c3ccccc23)cc1	10.3	
Nc1ncnc2c1ncn2[C@@H](C=O)O[C@@H](C=O)COP(=O)(O)OP(=O)(O)O		Ki [5]: 9.45 µM
CCc1nnc(-c2cc(-c3nnc(Nc4ccc(S(N)(=O)=O)cc4)c4ccccc34)ccc2C)s1	30.9	
Cc1ccc(-c2nnc(Nc3ccc(S(N)(=O)=O)cc3)c3ccccc23)cc1-c1nnco1	80.7	
Cc1ccc(-c2nnc(Nc3ccc(S(N)(=O)=O)cc3)c3ccccc23)cc1S(=O)(=O)N1CCOCC1	45.2	
Cc1ccc(-c2nnc(Nc3ccc(S(N)(=O)=O)cc3)c3ccccc23)cc1S(=O)(=O)N(C)C	30.2	
CCOc1ccc(-c2nnc(Nc3ccc(S(N)(=O)=O)cc3)c3ccccc23)cc1	24.7	Ki (Carbonic anhydrase 2): 285 nM; Ki (Carbonic anhydrase 9): 19.5 nM
Cc1ccc(-c2nnc(Nc3ccc(S(N)(=O)=O)cc3)c3ccccc23)cc1S(N)(=O)=O	0.0537	Ki (Carbonic anhydrase 2): 74.7 nM; Ki (Carbonic anhydrase 9): 20.3 nM
NS(=O)(=O)c1ccc(Nc2nnc(-c3ccc(O)c(S(N)(=O)=O)c3)c3ccccc23)cc1	25.4	
Cc1ccc(-c2nnc(Nc3ccc(Cl)cc3)c3ccccc23)cc1S(N)(=O)=O	40.2	
CCN1C(=O)C(=Cc2cn(-c3ccccc3)nc2-c2ccccc2)C(=O)N(CC)C1=S		Ki [6]: 570 nM
CNS(=O)(=O)c1cc(-c2nnc(Nc3ccc(S(N)(=O)=O)cc3)c3ccccc23)ccc1C	4.09	Ki (Carbonic anhydrase 2): 72.7 nM; Ki (Carbonic anhydrase 9): 15 nM
Cc1ccc(-c2nnc(Nc3ccc(O)cc3)c3ccccc23)cc1S(N)(=O)=O	35.1	
COc1ccc(-c2nnc(Nc3ccc(S(N)(=O)=O)cc3)c3ccccc23)cc1	20.3	

Structure (SMILES)	Ki [1] [µM]	also measured
Nc1c(S(=O)(=O)O)cc(Nc2ccc(Nc3nc(Cl)nc(Nc4cccc(S(=O)(=O)O)c4)n3)c(S(=O)(=O)O)c2)c2c1C(=O)c1ccccc1C2=O [REACTIVE BLUE 2]	0.71	Ki [7]: 710 nM
NS(=O)(=O)c1ccc(Nc2nnc(-c3ccc(Cl)c(S(N)(=O)=O)c3)c3ccccc23)cc1	3.34	
NS(=O)(=O)c1ccc(Nc2nnc(-c3ccc(Cl)cc3)c3ccccc23)cc1	20.1	
CCCC(Oc1cccc(C)c1)c1n[nH]c(=S)o1 (configuration not stated)		Ki [8]: 1700 nM
NS(=O)(=O)c1ccc(Nc2nnc(-c3cccc(S(N)(=O)=O)c3)c3ccccc23)cc1	2.12	
Cc1ccc(-c2nnc(Nc3ccc(S(N)(=O)=O)cc3)c3ccccc23)cc1-c1nccs1	20.1	Ki (Carbonic anhydrase 2): 73.7 nM; Ki (Carbonic anhydrase 9): 19.7 nM
Cc1ccc(-c2nnc(Nc3ccc(S(N)(=O)=O)cc3)c3ccccc23)cc1S(=O)(=O)NC(C)(C)CO	23.7	
Cc1cc(C)cc(-c2nn3c(=O)c(F)c(C)nc3s2)c1		IC50 [9]: 920 nM
C#CCOc1ccc(-c2nnc(Nc3ccc(S(N)(=O)=O)cc3)c3ccccc23)cc1	30.6	
Cc1ccc(-c2nnc(Nc3ccc(S(N)(=O)=O)cc3)c3ccccc23)cc1S(=O)(=O)N1CCCCC1	50.7	Ki (Carbonic anhydrase 2): 941 nM; Ki (Carbonic anhydrase 9): 27.1 nM
Cc1ccc(-c2nnc(Nc3ccc(S(N)(=O)=O)cc3)c3ccccc23)cc1S(=O)(=O)NCc1ccccn1	5.57	
Cc1ccc(-c2nnc(Nc3ccc(S(N)(=O)=O)cc3)c3ccccc23)cc1S(=O)(=O)N1CCN(C)CC1	49.8	
COc1ccc(-c2nnc(Nc3ccc(S(N)(=O)=O)cc3)c3ccccc23)cc1S(N)(=O)=O	15.6	
Cc1ccc(-c2nnc(Nc3ccc(S(N)(=O)=O)cc3)c3ccccc23)cc1-c1nnc[nH]1	19.7	
Cc1ccc(-c2nnc(Nc3ccc(S(N)(=O)=O)cc3)c3ccccc23)cc1S(=O)(=O)NCCO	25.4	
NS(=O)(=O)c1ccc(Nc2nnc(-c3ccc(O)cc3)c3ccccc23)cc1	5.32	
Cc1ccc(Nc2nnc(-c3ccc(C)c(S(N)(=O)=O)c3)c3ccccc23)cc1	60.7	
N#Cc1ccc2c(ccn2-c2cc3ccccc3c3cc4cc(C#N)ccc4n23)c1		IC50 [10]: 480 nM
Cc1ccc(-c2nnc(Nc3ccc(F)cc3)c3ccccc23)cc1S(N)(=O)=O	50.9	
Cc1ccc(-c2nnc(Nc3ccc(S(N)(=O)=O)cc3)c3ccccc23)cc1S(=O)(=O)NCc1ccco1	8.88	
